ChEMBL document CHEMBL1153824, “Novel isothiourea derivatives as potent neuroprotectors and cognition enhancers: synthesis, biological and physicochemical properties” (J Med Chem, 2009)
Blank lines part the entries; values can stand above or below the compound they belong to. Active and inactive are the calls of the source. The rule behind the calls is not given here.

Tests used:
Rattus norvegicus [1] = species on record: Rattus norvegicus; assay: Agonist activity at AMPA receptor in rat purkinje neurons assessed as potentiation of kainate-induced transmembrane current at 30 uM by patch-clamp technique relative to kainate; assay type: functional
In short: (§1)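 Whole-cell patch-clamp on Purkinje neurons freshly dissociated from cerebellum of 14-18 day old rats. Slices were incubated 1 h in saline, then treated with Pronase and collagenase at 34 °C under O2 and triturated. Extracellular saline was HEPES-buffered, pH 7.32, with KCl/EGTA/ATP pipette solution. Agonist (kainate or glutamate) was applied with or without compound by fast perfusion. Potentiation was taken relative to the agonist-alone current.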

Rattus norvegicus [2] = species on record: Rattus norvegicus; assay: Agonist activity at AMPA receptor in rat purkinje neurons assessed as potentiation of 500 uM glutamate-induced transmembrane current at 30 uM relative to glutamate; assay type: functional; in short: as §1
Rattus norvegicus [3] = species on record: Rattus norvegicus; assay: Agonist activity at AMPA receptor in rat purkinje neurons assessed as potentiation of glutamate-induced transmembrane current at 30 uM by patch-clamp technique relative to kainate; assay type: functional; in short: as §1
Rattus norvegicus [4] = species on record: Rattus norvegicus; assay: Agonist activity at AMPA receptor in rat purkinje neurons assessed as potentiation of 1000 uM kainate-induced transmembrane current at 30 uM by patch-clamp technique relative to kainate; assay type: functional; in short: as §1
Rattus norvegicus [5] = species on record: Rattus norvegicus; assay: Agonist activity at AMPA receptor in rat purkinje neurons assessed as potentiation of 4000 uM kainate-induced transmembrane current at 30 uM by patch-clamp technique relative to kainate; assay type: functional; in short: as §1
Rattus norvegicus [6] = species on record: Rattus norvegicus; assay: Agonist activity at AMPA receptor in rat purkinje neurons assessed as potentiation of 500 uM kainate-induced transmembrane current at 50 uM relative to kainate; assay type: functional; in short: as §1
[7] = molecular target: T1, Glutamate NMDA receptor (Rattus norvegicus) (UniProt P35439+Q00959+Q00960+Q00961+Q62645+Q8VHN2+Q9R1M7); assay: Antagonist activity at NMDA receptor in rat cerebral cortex neurons assessed as 50 uM NMDA-induced current at 1 uM relative to control; assay type: functional; parameters: scale not given: the % may be the effect or the level left
In short: (§2)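 Whole-cell currents were evoked by NMDA (50, 100, 5000 or 10000 µM) in a heterogeneous primary culture of rat cerebral cortex neurons. Compound was tested at 0.5-30 µM. Current amplitude was expressed as percent of the NMDA-alone control.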

[8] = molecular target: T1, Glutamate NMDA receptor (Rattus norvegicus); assay: Antagonist activity at NMDA receptor in rat cerebral cortex neurons assessed as 50 uM NMDA-induced current at 30 uM relative to control; assay type: functional, tissue-based; parameters: scale not given: the % may be the effect or the level left; in short: as §2
[9] = molecular target: T1, Glutamate NMDA receptor (Rattus norvegicus); assay: Antagonist activity at NMDA receptor in rat cerebral cortex neurons assessed as 50 uM NMDA-induced current at 2 uM relative to control; assay type: functional, tissue-based; parameters: scale not given: the % may be the effect or the level left; in short: as §2
[10] = molecular target: T1, Glutamate NMDA receptor (Rattus norvegicus); assay: Antagonist activity at NMDA receptor in rat cerebral cortex neurons assessed as 5000 uM NMDA-induced current at 5 uM relative to control; assay type: functional, tissue-based; parameters: scale not given: the % may be the effect or the level left; in short: as §2
[11] = molecular target: T1, Glutamate NMDA receptor (Rattus norvegicus); assay: Antagonist activity at NMDA receptor in rat cerebral cortex neurons assessed as 5000 uM NMDA-induced current at 1 uM relative to control; assay type: functional, tissue-based; parameters: scale not given: the % may be the effect or the level left; in short: as §2
[12] = molecular target: T1, Glutamate NMDA receptor (Rattus norvegicus); assay: Antagonist activity at NMDA receptor in rat cerebral cortex neurons assessed as 10000 uM NMDA-induced current at 2 uM relative to control; assay type: functional, tissue-based; parameters: scale not given: the % may be the effect or the level left; in short: as §2
[13] = molecular target: T1, Glutamate NMDA receptor (Rattus norvegicus); assay: Antagonist activity at NMDA receptor in rat cerebral cortex neurons assessed as 5000 uM NMDA-induced current at 0.5 uM relative to control; assay type: functional, tissue-based; parameters: scale not given: the % may be the effect or the level left; in short: as §2
[14] = molecular target: T1, Glutamate NMDA receptor (Rattus norvegicus); assay: Antagonist activity at NMDA receptor in rat cerebral cortex neurons assessed as 10000 uM NMDA-induced current at 10 uM relative to control; assay type: functional, tissue-based; parameters: scale not given: the % may be the effect or the level left; in short: as §2
Rattus norvegicus [15] = species on record: Rattus norvegicus; assay: Agonist activity at AMPA receptor in rat purkinje neurons assessed as increase in potentiation of kainate-induced transmembrane current at 30 uM by patch-clamp technique relative to S-ethyl-N-allyl-N',N'-dibenzylisothiourea hydroiodide; assay type: functional
[16] = molecular target: T1, Glutamate NMDA receptor (Rattus norvegicus); assay: Antagonist activity at NMDA receptor in rat cerebral cortex neurons assessed as 50 uM NMDA-induced current at 5 uM relative to control; assay type: functional, tissue-based; parameters: scale not given: the % may be the effect or the level left; in short: as §2
[17] = molecular target: T1, Glutamate NMDA receptor (Rattus norvegicus); assay: Antagonist activity at NMDA receptor in rat cerebral cortex neurons assessed as 50 uM NMDA-induced current at 0.5 uM relative to control; assay type: functional, tissue-based; parameters: scale not given: the % may be the effect or the level left; in short: as §2
[18] = molecular target: T1, Glutamate NMDA receptor (Rattus norvegicus); assay: Antagonist activity at NMDA receptor in rat cerebral cortex neurons assessed as 100 uM NMDA-induced current at 0.5 uM relative to control; assay type: functional, tissue-based; parameters: scale not given: the % may be the effect or the level left; in short: as §2
[19] = molecular target: T1, Glutamate NMDA receptor (Rattus norvegicus); assay: Antagonist activity at NMDA receptor in rat cerebral cortex neurons assessed as 100 uM NMDA-induced current at 1 uM relative to control; assay type: functional, tissue-based; parameters: scale not given: the % may be the effect or the level left; in short: as §2
[20] = molecular target: T1, Glutamate NMDA receptor (Rattus norvegicus); assay: Antagonist activity at NMDA receptor in rat cerebral cortex neurons assessed as 5000 uM NMDA-induced current at 10 uM relative to control; assay type: functional, tissue-based; parameters: scale not given: the % may be the effect or the level left; in short: as §2
[21] = molecular target: T1, Glutamate NMDA receptor (Rattus norvegicus); assay: Antagonist activity at NMDA receptor in rat cerebral cortex neurons assessed as 5000 uM NMDA-induced current at 2 uM relative to control; assay type: functional, tissue-based; parameters: scale not given: the % may be the effect or the level left; in short: as §2
[22] = molecular target: T1, Glutamate NMDA receptor (Rattus norvegicus); assay: Antagonist activity at NMDA receptor in rat cerebral cortex neurons assessed as 10000 uM NMDA-induced current at 1 uM relative to control; assay type: functional, tissue-based; parameters: scale not given: the % may be the effect or the level left; in short: as §2
[23] = molecular target: T1, Glutamate NMDA receptor (Rattus norvegicus); assay: Antagonist activity at NMDA receptor in rat cerebral cortex neurons assessed as 10000 uM NMDA-induced current at 5 uM relative to control; assay type: functional, tissue-based; parameters: scale not given: the % may be the effect or the level left; in short: as §2
[24] = molecular target: T1, Glutamate NMDA receptor (Rattus norvegicus); assay: Antagonist activity at NMDA receptor in rat cerebral cortex neurons assessed as 5000 uM NMDA-induced current at 30 uM relative to control; assay type: functional, tissue-based; parameters: scale not given: the % may be the effect or the level left; in short: as §2
[25] = molecular target: T1, Glutamate NMDA receptor (Rattus norvegicus); assay: Antagonist activity at NMDA receptor in rat cerebral cortex neurons assessed as 50 uM NMDA-induced current at 10 uM relative to control; assay type: functional, tissue-based; parameters: scale not given: the % may be the effect or the level left; in short: as §2
[26] = molecular target: T1, Glutamate NMDA receptor (Rattus norvegicus); assay: Antagonist activity at NMDA receptor in rat cerebral cortex neurons assessed as 10000 uM NMDA-induced current at 0.5 uM relative to control; assay type: functional, tissue-based; parameters: scale not given: the % may be the effect or the level left; in short: as §2
[27] = molecular target: T1, Glutamate NMDA receptor (Rattus norvegicus); assay: Antagonist activity at NMDA receptor in rat cerebral cortex neurons assessed as 100 uM NMDA-induced current at 10 uM relative to control; assay type: functional, tissue-based; parameters: scale not given: the % may be the effect or the level left; in short: as §2
[28] = molecular target: T1, Glutamate NMDA receptor (Rattus norvegicus); assay: Antagonist activity at NMDA receptor in rat cerebral cortex neurons assessed as 10000 uM NMDA-induced current at 30 uM relative to control; assay type: functional, tissue-based; parameters: scale not given: the % may be the effect or the level left; in short: as §2
[29] = molecular target: T1, Glutamate NMDA receptor (Rattus norvegicus); assay: Antagonist activity at NMDA receptor in rat cerebral cortex neurons assessed as 100 uM NMDA-induced current at 5 uM relative to control; assay type: functional, tissue-based; parameters: scale not given: the % may be the effect or the level left; in short: as §2
[30] = molecular target: T1, Glutamate NMDA receptor (Rattus norvegicus); assay: Antagonist activity at NMDA receptor in rat cerebral cortex neurons assessed as 100 uM NMDA-induced current at 2 uM relative to control; assay type: functional, tissue-based; parameters: scale not given: the % may be the effect or the level left; in short: as §2
[31] = molecular target: T1, Glutamate NMDA receptor (Rattus norvegicus); assay: Antagonist activity at NMDA receptor in rat cerebral cortex neurons assessed as 100 uM NMDA-induced current at 30 uM relative to control; assay type: functional, tissue-based; parameters: scale not given: the % may be the effect or the level left; in short: as §2

- Activity (Rattus norvegicus [1]): Active
- fold change (FC) (Rattus norvegicus [2]): 7
- Activity (Rattus norvegicus [3]): Active
- Activity (Rattus norvegicus [4]): 150%
- Activity (Rattus norvegicus [5]): 60%
- Activity (Rattus norvegicus [6]): Active
Structure (SMILES): NS(=O)(=O)c1cc2c(cc1Cl)NC(C1CC3C=CC1C3)NS2(=O)=O (configuration not stated)

- Activity [7]: 68%
- Activity [8]: 11%
- Activity [9]: 48%
- Activity (Rattus norvegicus [1]): Active
- Activity [10]: 20%
- Activity [11]: 35%
- Activity [12]: 26%
- fold change (FC) (Rattus norvegicus [2]): 26.9
- Activity [13]: 59%
- Activity (Rattus norvegicus [3]): Active
- Activity [14]: 10%
- Activity (Rattus norvegicus [15]): 5%
- Activity [16]: 34%
- Activity [17]: 98%
- Activity [18]: 99%
- Activity (Rattus norvegicus [4]): 290%
- Activity [19]: 48%
- Activity [20]: 14%
- Activity [21]: 36%
- Activity [22]: 35%
- Activity (Rattus norvegicus [5]): 132%
- Activity [23]: 16%
- Activity [24]: 4%
- Activity [25]: 31%
- Activity [26]: 45%
- Activity [27]: 23%
- Activity [28]: 3%
- Activity [29]: 35%
- Activity (Rattus norvegicus [6]): Active
- Activity [30]: 55%
- Activity [31]: 8%
Structure (SMILES): C=CC/N=C(\SCC)N(Cc1ccccc1)Cc1ccccc1
